# The source made the active and inactive calls. The rule behind the calls is not given here.
# Legend:
# SH-SY5Y [1] = assay: Cytotoxicity against human SH-SY5Y cells assessed as reduction in cell viability incubated for 24 hrs by MUH reagent based spectrophotometric analysis; format: functional
# SH-SY5Y [2] = assay: Cytotoxicity against human SH-SY5Y cells assessed as reduction in cell viability incubated for 48 hrs by MUH reagent based spectrophotometric analysis; format: functional
# SH-SY5Y [3] = assay: Cytotoxicity against human SH-SY5Y cells assessed as reduction in cell viability incubated for 72 hrs by MUH reagent based spectrophotometric analysis; format: functional
# How it was run: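 SH-SY5Y in DMEM/10% FBS seeded 0.75 × 10⁴ cells/well, after 24 h treated with 0.1–100 μM for 24, 48 or 72 h. Washed, incubated with MUH 0.01 mg/mL in PBS 30 min at 37 °C in the dark; fluorescence ex 330/em 450 nm, normalized to untreated cells. IC50 by nonlinear regression, log(inhibitor) vs normalized response.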
# Histone deacetylase 2 = Histone deacetylase 2 (Homo sapiens, UniProt Q92769); assay: Inhibition of human recombinant HDAC2 using aminoluciferin-conjugated histone 4 derived acetylated lysine peptide as substrate incubated for 30 mins by bio-luminogenic assay
# Sequence of Histone deacetylase 2 (Q92769 whole entry): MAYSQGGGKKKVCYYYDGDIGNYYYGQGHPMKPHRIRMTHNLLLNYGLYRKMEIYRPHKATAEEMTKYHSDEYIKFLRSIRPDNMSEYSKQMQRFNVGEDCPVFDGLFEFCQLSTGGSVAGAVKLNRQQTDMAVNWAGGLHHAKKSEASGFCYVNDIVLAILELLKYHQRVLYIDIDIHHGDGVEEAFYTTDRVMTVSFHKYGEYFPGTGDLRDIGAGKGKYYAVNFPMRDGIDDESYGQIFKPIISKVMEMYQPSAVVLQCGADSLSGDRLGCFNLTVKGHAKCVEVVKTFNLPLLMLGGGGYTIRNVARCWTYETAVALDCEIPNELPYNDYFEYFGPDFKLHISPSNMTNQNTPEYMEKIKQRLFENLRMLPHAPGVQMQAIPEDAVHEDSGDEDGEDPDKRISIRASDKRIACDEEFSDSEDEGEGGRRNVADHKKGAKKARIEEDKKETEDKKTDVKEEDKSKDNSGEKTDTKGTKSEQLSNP
# [4] = biological target: T1, Protein deacetylase HDAC6 (Homo sapiens, UniProt Q9UBN7); assay: Inhibition of human recombinant HDAC6 using aminoluciferin-conjugated histone 4 derived acetylated lysine peptide as substrate incubated for 30 mins by bio-luminogenic assay
# T1 sequence (Q9UBN7 whole entry): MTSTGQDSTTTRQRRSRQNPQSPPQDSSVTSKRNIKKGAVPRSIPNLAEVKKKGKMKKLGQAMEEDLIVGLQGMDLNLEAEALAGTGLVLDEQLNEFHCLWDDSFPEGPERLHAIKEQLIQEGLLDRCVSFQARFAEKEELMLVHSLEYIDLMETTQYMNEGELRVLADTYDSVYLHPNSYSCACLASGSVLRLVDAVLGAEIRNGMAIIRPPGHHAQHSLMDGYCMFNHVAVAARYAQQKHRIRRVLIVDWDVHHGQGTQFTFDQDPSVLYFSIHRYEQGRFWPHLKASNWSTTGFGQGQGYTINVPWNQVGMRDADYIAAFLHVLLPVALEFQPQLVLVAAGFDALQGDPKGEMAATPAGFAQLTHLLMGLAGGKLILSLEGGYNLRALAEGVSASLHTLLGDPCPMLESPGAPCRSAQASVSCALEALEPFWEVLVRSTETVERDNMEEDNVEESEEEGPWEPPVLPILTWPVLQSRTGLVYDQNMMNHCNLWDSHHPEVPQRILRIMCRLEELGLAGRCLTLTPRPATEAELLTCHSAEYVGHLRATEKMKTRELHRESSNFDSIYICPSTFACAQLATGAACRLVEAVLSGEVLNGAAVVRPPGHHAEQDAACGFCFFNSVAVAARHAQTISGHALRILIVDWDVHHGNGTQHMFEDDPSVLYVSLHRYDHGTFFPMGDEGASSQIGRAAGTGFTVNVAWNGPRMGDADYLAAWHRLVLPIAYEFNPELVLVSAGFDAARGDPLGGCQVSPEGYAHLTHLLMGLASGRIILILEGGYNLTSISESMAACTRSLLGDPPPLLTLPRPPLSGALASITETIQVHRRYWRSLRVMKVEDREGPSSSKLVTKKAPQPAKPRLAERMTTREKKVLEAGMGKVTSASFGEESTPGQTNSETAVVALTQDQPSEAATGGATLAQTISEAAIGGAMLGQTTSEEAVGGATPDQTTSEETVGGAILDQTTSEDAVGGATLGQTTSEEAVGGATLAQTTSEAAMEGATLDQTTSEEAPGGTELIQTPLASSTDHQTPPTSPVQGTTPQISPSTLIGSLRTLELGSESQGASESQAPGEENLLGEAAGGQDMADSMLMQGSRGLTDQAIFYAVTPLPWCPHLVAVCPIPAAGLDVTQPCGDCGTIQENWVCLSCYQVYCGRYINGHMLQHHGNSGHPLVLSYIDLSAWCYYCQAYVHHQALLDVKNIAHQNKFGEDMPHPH
# [5] = biological target: Histone deacetylase (Homo sapiens) (UniProt Q13547+O15379+Q9UBN7+Q92769+Q9UQL6+Q8WUI4+Q9BY41+Q96DB2+P56524+Q9UKV0+Q969S8); assay: Inhibition of HDAC in human SH-SY5Y cells assessed as hyperacetylation of histone H2/H3 at 5 uM incubated for 6 hrs by western blot analysis; format: cell-based
# How it was run: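 SH-SY5Y seeded at 20 × 10⁴ cells/cm², after 48 h given 5 μM compound or vehicle for 6 h. Nuclei isolated, histones acid-extracted (0.4 N H2SO4, 4 °C 1 h), acetone-precipitated, run on 15% gel and blotted with anti-acetyl-lysine antibody, ECL detection; densitometry normalized to H1.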
# SH-SY5Y [6] = assay: Induction of oxidative stress in human SH-SY5Y cells assessed as increase in ROS production at 2 uM incubated for 24 hrs by DCFH-DA staining based fluorescence analysis; format: functional, cell-based
# How it was run: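 SH-SY5Y plated 1 × 10⁴ cells/well, allowed 24 h to adhere, then given 2 μM compound or vehicle for 24 h. Cells PBS-washed and loaded with 10 μM DCFDA in DMEM for 30 min, washed again; fluorescence at ex 485/em 535 nm normalized to protein content (Lowry). n = 5; mean ± SD, triplicate.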
# SH-SY5Y [7] = assay: Antioxidant activity in human SH-SY5Y cells assessed as protection against […]-induced oxidative stress at 2 uM pretreated for 24 hrs followed by incubation with […] for 30 mins by DCFH-DA staining based fluorescence analysis; format: functional, cell-based; settings: time 24.5 hrs
# How it was run: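 SH-SY5Y seeded 1 × 10⁴ cells/well, adhered 24 h, exposed to 2 μM compound or vehicle for 24 h, then loaded with 10 μM DCFDA in DMEM for 30 min; stress induced afterwards with 100 μM TBH in PBS for 30 min. Fluorescence read at ex 485/em 535 nm, normalized to Lowry protein; n = 5, triplicate.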
# SH-SY5Y [8] = assay: Cytotoxicity against human SH-SY5Y cells assessed as reduction in cell viability at 1 uM pretreated with antioxidant, NAC for 1 hr followed by incubation with drug for 24 hrs by MUH reagent based spectrophotometric analysis; format: functional
# How it was run: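 SH-SY5Y pretreated 1 h with 2 mM NAC, then exposed to compound at 1 or 10 μM for 24 h. Viability read by MUH hydrolysis (0.01 mg/mL, 30 min, 37 °C; ex 330/em 450 nm) as percent of untreated cells; two-way ANOVA with Tukey post hoc.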
# HepG2 = assay: Cytotoxicity against human HepG2 cells assessed as cell viability upto 10 uM incubated for 24 hrs by MTT assay; format: toxicity, cell-based; settings: hepg2, 24 h
# How it was run: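 HepG2 in MEM with 10% FBS, plated 1.5 × 10⁴ cells/well; after 24 h exposed to 0.010–100 μM compound or vehicle for 24 h. MTT (0.2 mg/mL in PBS) for 2 h at 37 °C, formazan dissolved in DMSO, absorbance at 570 nm. Viability relative to vehicle controls, mean ± SD, n = 4.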
SMILES,IC50 (SH-SY5Y [1]) [µM],IC50 (SH-SY5Y [2]) [µM],IC50 (SH-SY5Y [3]) [µM],IC50 (Histone deacetylase 2) [µM],IC50 [4] [µM],inhibition [5],Activity (SH-SY5Y [6]),Activity (SH-SY5Y [7]),Activity (SH-SY5Y [8]),Activity (HepG2)
CC1=C(NCc2ccc(C(=O)Nc3ccccc3N)cc2)C(=O)c2ccccc2C1=O,1.56,0.78,0.62,2.1,3.76,Active,Active,inactive,inactive,–
CC1=C(NCCCCNC(=O)CS)C(=O)c2ccccc2C1=O,> 100,> 100,> 100,25.2,30,–,inactive,inactive,–,Non-Toxic
